Reference: ChEMBL document CHEMBL1133480, “Rational design, synthesis, and biological activity of benzoxazinones as novel factor Xa inhibitors” (J Med Chem, 2000)

What was measured:
Plasminogen [1] = molecular target: T1, Plasminogen (Homo sapiens, UniProt P00747); assay: Compound was tested for in vitro inhibitory activity against plasmin at 100 uM
Prothrombin [2] = molecular target: T2, Prothrombin (Homo sapiens, UniProt P00734); assay: Inhibition of thrombin at 100 uM
Serine protease 1 [3] = molecular target: T3, Serine protease 1 (Homo sapiens, UniProt P07477); assay: In vitro inhibitory activity against trypsin at 100 uM
Coagulation factor X [4] = molecular target: T4, Coagulation factor X (Homo sapiens, UniProt P00742); assay: In vitro inhibition of coagulation factor Xa.
How it was run: (§1)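 Enzyme was preincubated 1 h at room temperature with inhibitor across 14 concentrations (1 nM–100 μM final). A405 was read kinetically over 10 min at 37 °C. Percent inhibition came from the linear progress-curve slopes, typically in duplicate.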

Plasminogen [5] = molecular target: T1, Plasminogen; assay: Inhibition of plasmin at 100 uM
Plasminogen [6] = molecular target: T1, Plasminogen; assay: Compound was tested for in vitro inhibitory activity against plasmin; how it was run: as §1
Prothrombin [7] = molecular target: T2, Prothrombin; assay: Inhibition of thrombin; how it was run: as §1
Serine protease 1 [8] = molecular target: T3, Serine protease 1; assay: In vitro inhibitory activity against trypsin; how it was run: as §1
[9] = molecular target: Vitamin K-dependent protein C (Homo sapiens, UniProt P04070); assay: Compound was tested for in vitro inhibitory activity against activated protein C
[10] = Compound was tested for in vitro inhibitory activity against Chymotrypsinogen at 100 uM
Homo sapiens [11] = organism: Homo sapiens; assay: In Vitro evaluation for the concentration for 2 fold prolongation of Prolonged activated partial thromboplastin Time (aPTT) assay in human; assay type: functional
How it was run: (§2)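 Clotting assays (PT or aPTT) used pooled plasma from the named species with added inhibitor. The value is the concentration giving a 2-fold prolongation of clotting time. Determinations were done in duplicate.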

Oryctolagus cuniculus [12] = organism: Oryctolagus cuniculus; assay: In Vitro evaluation for the concentration for 2 fold prolongation of Prothrombin Time (PT) assay in rabbit; assay type: functional; how it was run: as §2
Coagulation factor X [13] = molecular target: T4, Coagulation factor X; assay: Compound was tested for in vitro inhibitory activity against Prothrombinase
Canis familiaris [14] = assay: effect on the time to occlusion(TO) in the dog electrolytic injury model at the 0 ug/kg/min to the vein; assay type: functional, Canis lupus familiaris
How it was run: (§3)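 Anesthetized dogs received electrolytic injury to the endothelium as the thrombotic stimulus in the femoral artery and a vein. Agent was infused continuously at 0 (control), 1.25, 2.5, 5 or 10 μg/kg/min. Time to occlusion was recorded up to a maximum of 240 min. n = 12 control, 4 at 1.25, and 5 at each other dose; mean ± SEM.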

Canis familiaris [15] = assay: effect on the time to occlusion(TO) in the dog electrolytic injury model at the 1.25 ug/kg/min to the artery; assay type: functional, Canis lupus familiaris; how it was run: as §3
Canis familiaris [16] = assay: effect on the time to occlusion(TO) in the dog electrolytic injury model at the 1.25 ug/kg/min to the vein; assay type: functional, Canis lupus familiaris; how it was run: as §3
Canis familiaris [17] = assay: effect on the time to occlusion(TO) in the dog electrolytic injury model at the 10 ug/kg/min to the artery; assay type: functional, Canis lupus familiaris; how it was run: as §3
Canis familiaris [18] = assay: effect on the time to occlusion(TO) in the dog electrolytic injury model at the 10 ug/kg/min to the vein; assay type: functional, Canis lupus familiaris; how it was run: as §3
Canis familiaris [19] = assay: effect on the time to occlusion(TO) in the dog electrolytic injury model at the 2.5 ug/kg/min to the artery; assay type: functional, Canis lupus familiaris; how it was run: as §3
Canis familiaris [20] = assay: effect on the time to occlusion(TO) in the dog electrolytic injury model at the 2.5 ug/kg/min to the vein; assay type: functional, Canis lupus familiaris; how it was run: as §3
Canis familiaris [21] = assay: effect on the time to occlusion(TO) in the dog electrolytic injury model at the 5 ug/kg/min to the artery; assay type: functional, Canis lupus familiaris; how it was run: as §3
Canis familiaris [22] = assay: effect on the time to occlusion(TO) in the dog electrolytic injury model at the 5 ug/kg/min to the vein; assay type: functional, Canis lupus familiaris; how it was run: as §3
Canis familiaris [23] = assay: effect on the time to occlusion(TO) in the dog electrolytic injury model at the 0 ug/kg/min to the artery; assay type: functional, Canis lupus familiaris; how it was run: as §3
[24] = molecular target: T5, Coagulation factor VII (Homo sapiens) (UniProt P08709); assay: Compound was tested for in vitro inhibitory activity against coagulation factor VII at 100 uM
T5 sequence (whole entry): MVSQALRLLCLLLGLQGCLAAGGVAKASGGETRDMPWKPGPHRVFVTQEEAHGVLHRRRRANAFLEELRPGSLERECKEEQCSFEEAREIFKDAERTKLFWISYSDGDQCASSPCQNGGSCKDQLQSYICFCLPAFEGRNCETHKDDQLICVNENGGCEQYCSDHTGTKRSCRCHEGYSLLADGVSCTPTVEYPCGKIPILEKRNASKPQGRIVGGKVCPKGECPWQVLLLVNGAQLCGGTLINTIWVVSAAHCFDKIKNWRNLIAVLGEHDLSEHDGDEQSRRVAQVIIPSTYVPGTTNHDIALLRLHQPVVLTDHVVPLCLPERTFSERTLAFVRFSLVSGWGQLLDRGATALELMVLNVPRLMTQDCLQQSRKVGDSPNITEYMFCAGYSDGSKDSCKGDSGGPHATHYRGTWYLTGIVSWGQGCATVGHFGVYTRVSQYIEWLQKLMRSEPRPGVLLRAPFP

Oryctolagus cuniculus [25] = assay: effect on the time to occlusion in the rabbit Veno-venous Shunt model by administering through intravenous (IV) bolus (30 ug/kg) + infusion (1 ug/kg/min); assay type: functional
How it was run: (§4)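 Rabbit veno-venous shunt containing cotton threads. Test agent was given as an iv bolus plus continuous infusion at the stated dose. The endpoint was time to occlusion of the shunt vessel, observed over a 2-h window. Incidence of occlusion per group was recorded. n = 5 per dose group, mean ± SE.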

Oryctolagus cuniculus [26] = organism: Oryctolagus cuniculus; assay: In Vitro evaluation for the concentration for 2 fold prolongation of Prolonged activated partial thromboplastin Time (aPTT) assay in rabbit; assay type: functional; how it was run: as §2
Oryctolagus cuniculus [27] = assay: effect on the time to occlusion in the rabbit Veno-venous Shunt model by administering through intravenous (IV) bolus (90 ug/kg) + infusion (3 ug/kg/min); assay type: functional; how it was run: as §4
Oryctolagus cuniculus [28] = assay: effect on the time to occlusion in the rabbit Veno-venous Shunt model by administering through intravenous (IV) bolus (60 ug/kg) + infusion (2 ug/kg/min); assay type: functional; how it was run: as §4
Canis lupus familiaris [29] = organism: Canis lupus familiaris; assay: In Vitro evaluation for the concentration for 2 fold prolongation of Prothrombin Time (PT) assay in dog
Homo sapiens [30] = organism: Homo sapiens; assay: In Vitro evaluation for the concentration for 2 fold prolongation of Prothrombin Time (PT) assay in human
Canis lupus familiaris [31] = organism: Canis lupus familiaris; assay: In Vitro evaluation for the concentration for 2 fold prolongation of Prolonged activated partial thromboplastin Time (aPTT) assay in dog
Coagulation factor X [32] = molecular target: T4, Coagulation factor X; assay: Compound was tested for in vitro inhibitory activity against Coagulation factor X at 100 uM

T3 sequence (P07477 whole entry): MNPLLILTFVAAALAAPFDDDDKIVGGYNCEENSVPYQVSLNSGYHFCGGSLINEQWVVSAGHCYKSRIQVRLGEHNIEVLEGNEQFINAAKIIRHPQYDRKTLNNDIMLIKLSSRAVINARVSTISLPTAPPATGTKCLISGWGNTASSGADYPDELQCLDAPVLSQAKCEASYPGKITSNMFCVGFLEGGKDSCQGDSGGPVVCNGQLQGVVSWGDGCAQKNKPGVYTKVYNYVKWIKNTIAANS
T1 sequence (P00747 97-580 limits assumed): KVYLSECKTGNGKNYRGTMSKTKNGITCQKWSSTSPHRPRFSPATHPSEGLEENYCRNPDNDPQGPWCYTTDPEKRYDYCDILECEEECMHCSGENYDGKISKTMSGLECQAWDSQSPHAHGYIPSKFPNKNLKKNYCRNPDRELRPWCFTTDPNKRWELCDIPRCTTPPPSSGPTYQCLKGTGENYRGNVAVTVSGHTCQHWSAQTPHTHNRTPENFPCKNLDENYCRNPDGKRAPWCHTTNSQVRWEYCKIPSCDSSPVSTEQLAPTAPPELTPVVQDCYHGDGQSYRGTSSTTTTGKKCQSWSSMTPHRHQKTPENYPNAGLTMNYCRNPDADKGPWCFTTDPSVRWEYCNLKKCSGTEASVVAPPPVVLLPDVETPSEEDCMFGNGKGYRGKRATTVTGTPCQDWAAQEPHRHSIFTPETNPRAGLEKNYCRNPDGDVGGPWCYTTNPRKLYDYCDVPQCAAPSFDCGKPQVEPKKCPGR
T1 sequence (P00747 581-810 limits assumed): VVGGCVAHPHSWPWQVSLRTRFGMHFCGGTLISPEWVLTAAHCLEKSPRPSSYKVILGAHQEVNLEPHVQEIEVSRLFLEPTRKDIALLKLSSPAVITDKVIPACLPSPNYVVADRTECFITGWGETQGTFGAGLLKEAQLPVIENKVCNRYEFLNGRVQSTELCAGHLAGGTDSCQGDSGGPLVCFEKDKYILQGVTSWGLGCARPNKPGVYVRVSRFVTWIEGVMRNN
T4 sequence (P00742 41-179 limits assumed): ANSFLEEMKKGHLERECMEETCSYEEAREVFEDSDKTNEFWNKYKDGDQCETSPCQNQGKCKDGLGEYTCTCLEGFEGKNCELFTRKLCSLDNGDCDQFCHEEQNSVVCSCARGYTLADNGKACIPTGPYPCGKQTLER
T4 sequence (P00742 235-488 limits assumed): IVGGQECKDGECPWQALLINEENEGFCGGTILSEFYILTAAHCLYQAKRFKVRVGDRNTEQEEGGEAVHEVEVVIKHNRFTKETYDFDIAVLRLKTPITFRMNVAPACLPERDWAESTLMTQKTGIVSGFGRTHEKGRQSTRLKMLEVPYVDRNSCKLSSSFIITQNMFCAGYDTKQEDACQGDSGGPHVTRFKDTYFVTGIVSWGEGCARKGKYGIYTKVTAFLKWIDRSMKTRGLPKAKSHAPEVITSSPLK
Chain of Vitamin K-dependent protein C (P04070 43-197 limits assumed): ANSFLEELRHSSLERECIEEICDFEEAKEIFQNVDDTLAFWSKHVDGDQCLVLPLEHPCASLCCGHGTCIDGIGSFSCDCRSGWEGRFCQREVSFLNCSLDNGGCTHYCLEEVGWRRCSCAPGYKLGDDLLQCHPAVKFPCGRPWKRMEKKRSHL
Chain of Vitamin K-dependent protein C (P04070 212-461 limits assumed): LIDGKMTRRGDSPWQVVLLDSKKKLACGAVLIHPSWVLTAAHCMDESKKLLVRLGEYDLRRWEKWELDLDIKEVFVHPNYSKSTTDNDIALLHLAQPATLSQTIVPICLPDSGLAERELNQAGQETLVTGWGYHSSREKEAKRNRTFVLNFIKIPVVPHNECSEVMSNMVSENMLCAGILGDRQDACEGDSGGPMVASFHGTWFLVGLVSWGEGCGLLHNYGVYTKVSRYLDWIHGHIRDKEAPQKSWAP

C/N=C(/N)c1cccc(C2Oc3ccccc3N(CCCCCN3C(C)CCCC3C)C2=O)c1 (stereo not drawn)
inhibition (Plasminogen [1]): 32%
inhibition (Prothrombin [2]): 68%
inhibition (Serine protease 1 [3]): 32%

CC1CCCC(C)N1CCCCCN1C(=O)C(c2ccccc2)Oc2ccccc21 (stereo not drawn)
IC50 (Coagulation factor X [4]): 27 µM
inhibition (Plasminogen [1]): 26%
inhibition (Prothrombin [2]): 19%
inhibition (Serine protease 1 [3]): 2.8%

CC1CCCC(C)N1CCCCCN1C(=O)C(c2ccc(C(=N)NO)cc2)Oc2ccccc21 (stereo not drawn)
IC50 (Coagulation factor X [4]): 66 µM
inhibition (Plasminogen [5]): 10%
inhibition (Prothrombin [2]): 18%
inhibition (Serine protease 1 [3]): 8%

Cc1ccc(C2Oc3ccccc3N(CCCCCN3C(C)CCCC3C)C2=O)cc1 (stereo not drawn)
IC50 (Coagulation factor X [4]): 28 µM
inhibition (Plasminogen [5]): 13%
inhibition (Prothrombin [2]): 33%
inhibition (Serine protease 1 [3]): 18%

CC1CCCC(C)N1CCCCCCN1C(=O)C(c2cccc(C(=N)N)c2)Oc2ccccc21 (stereo not drawn)
IC50 (Coagulation factor X [4]): 0.068 µM
IC50 (Plasminogen [6]): 12 µM
IC50 (Prothrombin [7]): 5.6 µM
IC50 (Serine protease 1 [8]): 2.1 µM

CNC(=N)c1cccc(C2Oc3ccccc3N(CCCCCN3C(C)CCCC3C)C2=O)c1 (stereo not drawn)
IC50 (Coagulation factor X [4]): 2.8 µM

CC1CCCC(C)N1CCCCCN1C(=O)C(c2cccc(C(=N)N)c2)Oc2ccccc21 (stereo not drawn)
IC50 [9]: 23 µM
IC50 (Coagulation factor X [4]): 0.003 µM
inhibition [10]: 24%
Concentration (Homo sapiens [11]): 0.34 µM
IC50 (Plasminogen [6]): 8.4 µM
Concentration (Oryctolagus cuniculus [12]): 0.33 µM
IC50 (Coagulation factor X [13]): 0.004 µM
TO (Canis familiaris [14]): 120 min
TO (Canis familiaris [15]): 148 min
TO (Canis familiaris [16]): 125 min
TO (Canis familiaris [17]): 240 min
TO (Canis familiaris [18]): 240 min
TO (Canis familiaris [19]): 167 min
TO (Canis familiaris [20]): 144 min
TO (Canis familiaris [21]): 240 min
TO (Canis familiaris [22]): 220 min
TO (Canis familiaris [23]): 87 min
inhibition [24]: 32%
TO (Oryctolagus cuniculus [25]): 27 min
Concentration (Oryctolagus cuniculus [26]): 0.15 µM
TO (Oryctolagus cuniculus [27]): 98 min
TO (Oryctolagus cuniculus [28]): 37 min
Concentration (Canis lupus familiaris [29]): 0.57 µM
Concentration (Homo sapiens [30]): 0.17 µM
Concentration (Canis lupus familiaris [31]): 0.19 µM

CC1CCCC(C)N1CCCCCN1C(=O)C(c2ccccc2Cl)Oc2ccccc21 (stereo not drawn)
IC50 (Coagulation factor X [4]): 16 µM
inhibition (Plasminogen [5]): 23%
IC50 (Prothrombin [7]): 65 µM
IC50 (Serine protease 1 [8]): 39 µM

CC1CCCC(C)N1CCCCCN1C(=O)C(c2cccc(C(=N)NO)c2)Oc2ccccc21 (stereo not drawn)
IC50 (Coagulation factor X [4]): 5.6 µM
inhibition (Plasminogen [5]): 11%
inhibition (Prothrombin [2]): 19%
inhibition (Serine protease 1 [3]): 21%

N=C(N)c1cccc(C2Oc3ccccc3N(CCCCCN)C2=O)c1 (stereo not drawn)
IC50 (Coagulation factor X [4]): 6.3 µM
inhibition (Plasminogen [1]): 64%
inhibition (Prothrombin [2]): 60%
IC50 (Serine protease 1 [8]): 4.3 µM

CC1CCCC(C)N1CCCCCN1C(=O)C(c2ccc(C(=N)N)cc2)Oc2ccccc21 (stereo not drawn)
IC50 (Coagulation factor X [4]): 7.9 µM
inhibition (Plasminogen [5]): 80%
IC50 (Prothrombin [7]): 1.7 µM
IC50 (Serine protease 1 [8]): 13 µM

COc1ccc(C2Oc3ccccc3N(CCCCCN3C(C)CCCC3C)C2=O)cc1OC (stereo not drawn)
inhibition (Coagulation factor X [32]): 31%
inhibition (Plasminogen [5]): 0%
inhibition (Prothrombin [2]): 0%
inhibition (Serine protease 1 [3]): 0%

CC1CCC(C)N1CCCCCN1C(=O)C(c2cccc(C(=N)N)c2)Oc2ccccc21 (stereo not drawn)
IC50 (Coagulation factor X [4]): 0.048 µM
inhibition (Plasminogen [1]): 85%
IC50 (Prothrombin [7]): 0.91 µM
IC50 (Serine protease 1 [8]): 0.76 µM

N=C(N)c1cccc(C2Oc3ccccc3N(CCCCCN3CCOCC3)C2=O)c1 (stereo not drawn)
IC50 (Coagulation factor X [4]): 0.24 µM
inhibition (Plasminogen [1]): 70%
IC50 (Prothrombin [7]): 2.2 µM
IC50 (Serine protease 1 [8]): 1.1 µM
